Results reported in ChEMBL document CHEMBL2040721, “Potent direct inhibitors of factor Xa based on the tetrahydroisoquinoline scaffold” (Eur J Med Chem, 2012).

Columns and labels:
Coagulation factor X = Coagulation factor X (Homo sapiens, UniProt P00742); test: Inhibition of human factor 10a using chromogenic spectrozyme F10a as substrate after 10 mins by spectrophotometry
Procedure, shortened: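 Human plasma FXa pre-incubated 10 min at 37 °C with inhibitor (twelve concentrations, 0.015–500 μM in well) in pH 7.4 buffer, then Spectrozyme FXa added. Initial rate of A405 rise gives residual activity relative to no-inhibitor control. Duplicate or triplicate; logistic fit gives IC50, efficacy and Hill slope. Organic solvent held constant, <2.5% v/v.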

Coagulation factor VII = target: T1, Coagulation factor VII (Homo sapiens, UniProt P08709); test: Inhibition of human factor 7a using chromogenic spectrozyme 7a as substrate after 10 mins by spectrophotometry
T1 sequence (P08709 whole entry): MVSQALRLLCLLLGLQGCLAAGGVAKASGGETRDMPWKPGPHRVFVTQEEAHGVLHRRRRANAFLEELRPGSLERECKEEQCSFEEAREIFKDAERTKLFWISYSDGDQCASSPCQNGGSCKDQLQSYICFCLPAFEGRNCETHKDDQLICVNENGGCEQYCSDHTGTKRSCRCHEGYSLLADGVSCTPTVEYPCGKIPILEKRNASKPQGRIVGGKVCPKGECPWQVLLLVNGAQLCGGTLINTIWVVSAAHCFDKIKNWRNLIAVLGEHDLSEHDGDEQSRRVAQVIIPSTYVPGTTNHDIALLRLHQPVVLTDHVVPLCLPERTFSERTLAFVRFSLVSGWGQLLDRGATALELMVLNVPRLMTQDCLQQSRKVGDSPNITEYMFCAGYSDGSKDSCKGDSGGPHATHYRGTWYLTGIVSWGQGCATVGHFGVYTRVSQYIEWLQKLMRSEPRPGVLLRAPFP

Coagulation factor XII = target: T2, Coagulation factor XII (Homo sapiens, UniProt P00748); test: Inhibition of factor 12a using chromogenic spectrozyme 12a as substrate after 10 mins by spectrophotometry
T2 sequence (P00748 whole entry): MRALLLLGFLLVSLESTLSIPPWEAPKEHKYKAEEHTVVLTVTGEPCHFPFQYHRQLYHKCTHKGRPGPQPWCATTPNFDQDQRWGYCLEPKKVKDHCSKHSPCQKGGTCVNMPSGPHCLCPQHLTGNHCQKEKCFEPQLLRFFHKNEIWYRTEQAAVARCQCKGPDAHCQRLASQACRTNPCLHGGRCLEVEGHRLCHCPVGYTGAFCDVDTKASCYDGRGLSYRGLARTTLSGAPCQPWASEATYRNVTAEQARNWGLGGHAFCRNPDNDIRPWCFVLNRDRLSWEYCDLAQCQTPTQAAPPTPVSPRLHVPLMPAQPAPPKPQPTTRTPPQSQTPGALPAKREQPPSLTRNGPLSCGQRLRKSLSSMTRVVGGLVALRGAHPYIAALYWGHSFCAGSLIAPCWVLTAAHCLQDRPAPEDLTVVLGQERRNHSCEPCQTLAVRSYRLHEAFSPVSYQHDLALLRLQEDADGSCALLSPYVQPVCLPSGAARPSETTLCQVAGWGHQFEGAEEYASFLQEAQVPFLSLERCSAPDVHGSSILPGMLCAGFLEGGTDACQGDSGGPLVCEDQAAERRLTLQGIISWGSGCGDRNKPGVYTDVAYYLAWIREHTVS

[1] = Selectivity index ratio of IC50 for bovine trypsin to IC50 for human factor10a
Chymotrypsinogen A = Chymotrypsinogen A (Bos taurus, UniProt P00766); test: Inhibition of bovine alpha-chymotrypsin using chromogenic spectrozyme CTY as substrate after 10 mins by spectrophotometry
Plasma [2] = test: Anticoagulant activity in human plasma assessed as concentration required to double the prothrombin time incubated for 30 s prior to thromboplastin addition by fibrometry
Plasma [3] = test: Anticoagulant activity in human plasma assessed as concentration required to double the activated […] time incubated for 4 mins prior to CaCl2-challenge by fibrometry; type: functional
Coagulation factor XI = Coagulation factor XI (Homo sapiens, UniProt P03951); test: Inhibition of human factor 11a using chromogenic S2366 as substrate after 10 mins by spectrophotometry
Sequence of Coagulation factor XI (P03951 19-387 limits assumed): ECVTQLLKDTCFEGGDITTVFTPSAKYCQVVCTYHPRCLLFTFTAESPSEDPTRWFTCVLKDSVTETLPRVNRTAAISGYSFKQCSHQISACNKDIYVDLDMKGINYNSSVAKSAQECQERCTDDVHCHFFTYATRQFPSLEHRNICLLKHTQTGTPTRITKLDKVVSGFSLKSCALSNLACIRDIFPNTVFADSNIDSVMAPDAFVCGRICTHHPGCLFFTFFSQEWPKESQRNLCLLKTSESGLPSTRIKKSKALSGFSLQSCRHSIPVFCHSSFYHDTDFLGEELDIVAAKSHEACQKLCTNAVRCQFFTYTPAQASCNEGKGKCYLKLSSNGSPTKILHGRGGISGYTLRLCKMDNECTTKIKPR
Sequence of Coagulation factor XI (P03951 388-625 limits assumed): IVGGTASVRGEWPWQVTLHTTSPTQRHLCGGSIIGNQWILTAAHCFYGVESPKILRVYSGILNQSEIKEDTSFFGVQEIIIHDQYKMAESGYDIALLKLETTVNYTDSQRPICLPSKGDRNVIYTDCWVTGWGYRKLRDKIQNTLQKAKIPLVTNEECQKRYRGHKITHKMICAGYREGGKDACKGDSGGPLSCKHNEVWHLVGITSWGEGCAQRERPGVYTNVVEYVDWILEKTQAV

Homo sapiens [4] = species on record: Homo sapiens; test: Selectivity index ratio of IC50 for factor 12a to IC50 for human factor 10a
Coagulation factor IX = Coagulation factor IX (Homo sapiens, UniProt P00740); test: Inhibition of human factor 9a using chromogenic spectrozyme 9a as substrate after 10 mins by spectrophotometry
Sequence of Coagulation factor IX (P00740 47-191 limits assumed): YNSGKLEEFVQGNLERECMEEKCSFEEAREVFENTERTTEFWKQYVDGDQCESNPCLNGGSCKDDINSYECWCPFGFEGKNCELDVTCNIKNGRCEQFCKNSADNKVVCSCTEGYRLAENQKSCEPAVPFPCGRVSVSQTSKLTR
Sequence of Coagulation factor IX (P00740 227-461 limits assumed): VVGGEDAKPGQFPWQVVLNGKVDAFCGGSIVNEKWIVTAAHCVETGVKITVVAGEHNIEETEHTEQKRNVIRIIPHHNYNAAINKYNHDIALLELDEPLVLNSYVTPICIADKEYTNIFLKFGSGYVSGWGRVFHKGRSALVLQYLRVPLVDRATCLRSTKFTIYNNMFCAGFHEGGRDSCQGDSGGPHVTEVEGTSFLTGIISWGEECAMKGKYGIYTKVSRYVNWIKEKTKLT

Homo sapiens [5] = species on record: Homo sapiens; test: Selectivity index ratio of IC50 for human factor 11a to IC50 for human factor 10a
[6] = Inhibition of bovine trypsin using chromogenic S2222 as substrate after 10 mins by spectrophotometry; set-up: species or system Bos taurus
Homo sapiens [7] = species on record: Homo sapiens; test: Selectivity index ratio of IC50 for human factor 7a to IC50 for human factor 10a
Homo sapiens [8] = species on record: Homo sapiens; test: Selectivity index ratio of IC50 for human factor 9a to IC50 for human factor 10a
Prothrombin = Prothrombin (Homo sapiens, UniProt P00734); test: Inhibition of human factor 2a using chromogenic spectrozyme TH as substrate after 10 mins by spectrophotometry
Homo sapiens [9] = species on record: Homo sapiens; test: Selectivity index ratio of IC50 for human factor 2a to IC50 for human factor 10a
[10] = Selectivity index ratio of IC50 for bovine alpha-chymotrypsin to IC50 for human factor10a

Sequence of Coagulation factor X (P00742 41-179 limits assumed): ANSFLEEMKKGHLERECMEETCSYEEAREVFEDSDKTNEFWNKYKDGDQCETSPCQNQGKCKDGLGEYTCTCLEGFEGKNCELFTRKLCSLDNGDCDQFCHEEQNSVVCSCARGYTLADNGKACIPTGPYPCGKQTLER
Sequence of Coagulation factor X (P00742 235-488 limits assumed): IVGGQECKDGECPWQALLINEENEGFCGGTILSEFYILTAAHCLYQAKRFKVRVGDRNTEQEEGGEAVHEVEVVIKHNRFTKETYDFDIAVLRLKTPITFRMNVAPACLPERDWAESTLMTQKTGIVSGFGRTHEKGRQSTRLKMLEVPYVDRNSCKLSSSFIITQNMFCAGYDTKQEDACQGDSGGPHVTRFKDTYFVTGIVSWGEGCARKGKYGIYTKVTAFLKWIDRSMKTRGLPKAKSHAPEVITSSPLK

Row | Structure (SMILES) | IC50 (Coagulation factor X) [µM] | further results
1 | COc1cc2c(cc1OC)CN(C(=O)Cc1ccc(Cl)cc1)[C@H](C(=O)N(C)c1ccc(N3CCCCC3=O)cc1)C2 | 7.8 | –
2 | CN(C(=O)[C@@H]1Cc2ccccc2CN1C(=O)OCc1ccccc1)c1ccc(N2CCOCC2=O)cc1 | 12.8 | –
3 | O=C(Nc1ccc(N2CCCCC2=O)cc1)[C@@H]1Cc2ccccc2CN1C(=O)c1ccc(C(F)(F)F)cc1 | 13.3 | –
4 | CN(C(=O)[C@H]1Cc2ccccc2CN1C(=O)Cc1ccc(C(F)(F)F)cc1)c1ccc(N2CCCCC2=O)cc1 | 311 | –
5 | CN(C(=O)[C@@H]1Cc2ccccc2CN1C(=O)CCc1ncc(-c2ccc(Cl)cc2)o1)c1ccc(N2CCCCC2=O)cc1 | 103 | –
6 | CCN(C(=O)[C@@H]1Cc2ccccc2CN1C(=O)OCc1ccccc1)c1ccc(N2CCCCC2=O)cc1 | 20 | –
7 | O=C(Nc1ccc(N2CCOCC2=O)cc1)[C@H]1Cc2ccccc2CN1C(=O)Cc1ccc(Cl)cc1 | 0.27 | IC50 (Coagulation factor VII): > 1000 µM; IC50 (Coagulation factor XII): > 500 µM; Ratio IC50 [1]: > 370; IC50 (Chymotrypsinogen A): 75.3 µM; 2PT (Plasma [2]): 17.1 µM; 2aPTT (Plasma [3]): 20.2 µM; IC50 (Coagulation factor XI): > 500 µM; Ratio IC50 (Homo sapiens [4]): > 1850; IC50 (Coagulation factor IX): > 1000 µM; Ratio IC50 (Homo sapiens [5]): > 1850; IC50 [6]: > 100 µM; Ratio IC50 (Homo sapiens [7]): > 3700; Ratio IC50 (Homo sapiens [8]): > 3700; IC50 (Prothrombin): > 500 µM; Ratio IC50 (Homo sapiens [9]): > 1850; Ratio IC50 [10]: 279
8 | O=C(Nc1ccc(N2CCCCC2=O)cc1)[C@@H]1Cc2ccccc2CN1C(=O)OCc1ccccc1 | 9.9 | –
9 | CC(=O)N1CCN(c2ccc(NC(=O)[C@@H]3Cc4ccccc4CN3C(=O)OCc3ccccc3)cc2)CC1 | > 500 | –
10 | O=C(Nc1ccc(N2CCOCC2=O)cc1)[C@@H]1Cc2ccccc2CN1C(=O)c1ccc(CCl)cc1 | 2.9 | 2PT (Plasma [2]): 645 µM; 2aPTT (Plasma [3]): 614 µM
11 | COc1ccc(CC(=O)N2Cc3ccccc3C[C@H]2C(=O)N(C)c2ccc(N3CCCCC3=O)cc2)cc1 | 34 | –
12 | CN(C(=O)[C@@H]1Cc2ccccc2CN1C(=O)c1ccc(Cl)s1)c1ccc(N2CCOCC2=O)cc1 | 36 | –
13 | CN(C(=O)[C@@H]1Cc2ccccc2CN1C(=O)Cc1ccc(Cl)cc1)c1ccc(N2CCOCC2=O)cc1 | 1.1 | –
14 | O=C(Nc1ccc(N2CCOCC2=O)cc1)[C@@H]1[C@@H]2CC[C@H](C2)N1C(=O)Cc1ccc(Cl)cc1 | 10 | 2PT (Plasma [2]): 2347 µM
15 | CN(C(=O)[C@H](Cc1ccccc1)NC(=O)Cc1ccc(Cl)cc1)c1ccc(N2CCCCC2=O)cc1 | 54 | –
16 | O=C(Nc1ccc(N2CCOCC2=O)cc1)[C@@H]1CC=CCN1C(=O)Cc1ccc(Cl)cc1 | 9 | 2PT (Plasma [2]): 952 µM; 2aPTT (Plasma [3]): 810 µM
17 | CN(C(=O)[C@@H]1Cc2ccccc2CN1C(=O)Cc1ccc(C(F)(F)F)cc1)c1ccc(N2CCCCC2=O)cc1 | 335 | –
18 | Cc1ccc(C(=O)N2Cc3ccccc3C[C@H]2C(=O)N(C)c2ccc(N3CCCCC3=O)cc2)cc1 | 209 | –
19 | CN(C(=O)[C@H]1CCCN(C(=O)Cc2ccc(Cl)cc2)C1)c1ccc(N2CCCCC2=O)cc1 | 371 | –
20 | O=C(Nc1ccc(N2CCOCC2=O)cc1)[C@H]1CCCCN1C(=O)Cc1ccc(Cl)cc1 | 23 | –
21 | COc1ccc(CCC(=O)N2Cc3ccccc3C[C@H]2C(=O)N(C)c2ccc(N3CCOCC3=O)cc2)cc1 | 190 | –
22 | O=C(Nc1ccc(N2CCOCC2=O)cc1)[C@@H]1Cc2ccccc2CN1C(=O)OCc1ccccc1 | 6 | 2PT (Plasma [2]): 1387 µM
23 | Cc1ccc(CC(=O)N2Cc3ccccc3C[C@H]2C(=O)N(C)c2ccc(N3CCCCC3=O)cc2)cc1 | 14 | –
24 | CN(C(=O)[C@@H]1Cc2ccccc2CN1C(=O)Cc1ccc(Cl)c(Cl)c1)c1ccc(N2CCCCC2=O)cc1 | 18 | –

Row | Structure (SMILES) | IC50 (Coagulation factor X) [µM] | further results
25 | CN(C(=O)[C@H]1CCCCN1C(=O)c1ccc(Cl)s1)c1ccc(N2CCCCC2=O)cc1 | 99 | –
26 | CCN(C(=O)[C@@H]1Cc2ccccc2CN1C(=O)OCc1ccccc1)c1ccc(N2CCOCC2=O)cc1 | 19 | –
27 | CN(C(=O)[C@@H]1CCCCN1C(=O)c1ccc(Cl)s1)c1ccc(N2CCCCC2=O)cc1 | 358 | –
28 | CN(C(=O)[C@@H]1Cc2ccccc2CN1S(=O)(=O)Cc1ccc(Cl)cc1)c1ccc(N2CCCCC2=O)cc1 | 151 | –
29 | CCN(C(=O)[C@@H]1Cc2ccccc2CN1C(=O)Cc1ccc(Cl)cc1)c1ccc(N2CCOCC2=O)cc1 | 1.6 | –
30 | CN(C(=O)[C@@H]1Cc2ccccc2CN1C(=O)c1cccs1)c1ccc(N2CCCCC2=O)cc1 | 42 | –
31 | O=C(Nc1ccc(Cl)cc1)[C@@H]1Cc2ccccc2CN1C(=O)OCc1ccccc1 | > 500 | –
32 | Cc1c(C(=O)N2Cc3ccccc3C[C@H]2C(=O)Nc2ccc(N3CCOCC3=O)cc2)sc2ccc(Cl)cc12 | 5.4 | 2PT (Plasma [2]): 2160 µM
33 | CN(C(=O)[C@@H]1Cc2ccccc2CN1C(=O)Cc1ccc(Cl)cc1Cl)c1ccc(N2CCCCC2=O)cc1 | 1.3 | 2PT (Plasma [2]): 219 µM; 2aPTT (Plasma [3]): 260 µM
34 | CN(C(=O)[C@@H]1Cc2ccccc2CN1C(=O)Cc1ccc([N+](=O)[O-])cc1)c1ccc(N2CCCCC2=O)cc1 | 85 | –
35 | CN(C(=O)[C@@H]1Cc2ccccc2CN1C(=O)c1cc(-c2ccc(Br)cc2)cs1)c1ccc(N2CCOCC2=O)cc1 | > 500 | –
36 | CN(C(=O)[C@@H]1Cc2ccccc2CN1C(=O)Cc1ccc(Cl)cc1)c1ccc(N2CCCCC2=O)cc1 | 1.3 | 2PT (Plasma [2]): 71 µM; 2aPTT (Plasma [3]): 80 µM
37 | CN(C(=O)[C@@H]1Cc2ccccc2CN1C(=O)c1ccc(Cl)cc1)c1ccc(N2CCCCC2=O)cc1 | 197 | –
38 | COc1ccc(C(=O)N2Cc3ccccc3C[C@H]2C(=O)N(C)c2ccc(N3CCCCC3=O)cc2)cc1 | 19 | –
39 | O=C(Nc1ccc(N2CCCCC2)cc1)[C@@H]1Cc2ccccc2CN1C(=O)OCc1ccccc1 | > 500 | –
40 | COc1ccc(CCC(=O)N2Cc3ccccc3C[C@H]2C(=O)N(C)c2ccc(N3CCOCC3=O)cc2)c(OC)c1 | > 500 | –
41 | COc1ccc(CC(=O)N2Cc3ccccc3C[C@H]2C(=O)N(C)c2ccc(N3CCCCC3=O)cc2)cc1OC | 246 | –
42 | CC(C)N(C(=O)[C@@H]1Cc2ccccc2CN1C(=O)OCc1ccccc1)c1ccc(N2CCCCC2=O)cc1 | 19 | –
43 | CN(C(=O)[C@@H]1Cc2ccccc2CN1C(=O)OC(C)(C)C)c1ccc(N2CCCCC2=O)cc1 | 221 | –
44 | CN(C(=O)[C@@H]1Cc2ccccc2CN1C(=O)OCc1ccccc1)c1ccc(N2CCCCC2=O)cc1 | 16.4 | –
45 | CN(C(=O)[C@@H]1CCCN(C(=O)c2ccc(Cl)s2)C1)c1ccc(N2CCCCC2=O)cc1 | 69 | –
46 | O=C(Nc1ccc(N2CCN(C(=O)c3cccs3)CC2)cc1)[C@@H]1Cc2ccccc2CN1C(=O)OCc1ccccc1 | > 500 | –
47 | CN(C(=O)[C@@H]1Cc2ccccc2CN1C(=O)c1ccc(Cl)s1)c1ccc(N2CCCCC2=O)cc1 | 56 | –
48 | CN(C(=O)[C@H]1Cc2ccccc2CN1C(=O)Cc1ccc(Cl)cc1)c1ccc(N2CCCCC2=O)cc1 | 0.9 | –
